Measurements taken from ChEMBL document CHEMBL1153861, “Synthesis, optimization and structure-activity relationships of 3,5-disubstituted isoxazolines as new anti-tuberculosis agents” (2009).
≈ marks a conversion by molar mass, not a printed value. Calls of active or inactive are those of the source. No cut-off for these calls is given here.

Legend:
[1] = test system: Mycobacterium tuberculosis; test: Antitubercular activity against Mycobacterium tuberculosis H37Rv; assay type: functional
Method in brief: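 Broth microdilution against M. tuberculosis H37Rv; MIC read by visual inspection of growth.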

Staphylococcus aureus = test: Antimicrobial activity against Staphylococcus aureus; assay type: functional, organism-based
Streptococcus pneumoniae = test: Antimicrobial activity against Streptococcus pneumoniae; assay type: functional, organism-based
Escherichia coli = test: Antimicrobial activity against Escherichia coli; assay type: functional, organism-based

Row | SMILES | MIC [1] [µg/mL] | Activity (Staphylococcus aureus) | Activity (Streptococcus pneumoniae) | Activity (Escherichia coli)
1 | CCOC(=O)C1=NOC(c2ccc(N3CCN(C(=O)OCC)CC3)cc2)C1 (stereo not drawn) | 1.56 (≈ 4.16 µM) | inactive | inactive | inactive
2 | CCCCOC(=O)N1CCN(c2ccc(C3CC(C(=O)O)=NO3)cc2)CC1 (stereo not drawn) | > 200 | inactive | inactive | inactive
3 | CCOC(=O)C1=NOC(c2ccc(N3CCN(C(=O)NC(C)C)CC3)cc2)C1 (stereo not drawn) | 12.5 (≈ 32.2 µM) | inactive | inactive | inactive
4 | CCOC(=O)C1=NOC(c2ccc(-c3noc(-c4ccccc4)n3)cc2)C1 (stereo not drawn) | 3.12 (≈ 8.6 µM) | inactive | inactive | inactive
5 | CCCNC(=O)N1CCN(c2ccc(C3CC(C(=O)OCC)=NO3)cc2)CC1 (stereo not drawn) | 25 (≈ 64.4 µM) | inactive | inactive | inactive
6 | CCOC(=O)C1=NOC(c2ccc(-c3ncon3)cc2)C1 (stereo not drawn) | 50 (≈ 174 µM) | inactive | inactive | inactive
7 | CC(C)COC(=O)N1CCN(c2ccc(C3CC(C(=O)O)=NO3)cc2)CC1 (stereo not drawn) | > 200 | inactive | inactive | inactive
8 | [N-]=[N+]=NCC1=NOC(c2ccc(N3CCN(Cc4ccccc4)CC3)cc2)C1 (stereo not drawn) | 50 (≈ 133 µM) | inactive | inactive | inactive
9 | C=CCOC(=O)N1CCN(c2ccc(C3CC(C(=O)OCC)=NO3)cc2)CC1 (stereo not drawn) | 0.8 (≈ 2.06 µM) | inactive | inactive | inactive
10 | CCCCOC(=O)N1CCN(c2ccc(C3CC(C(=O)OCC)=NO3)cc2)CC1 (stereo not drawn) | 0.8 (≈ 1.98 µM) | inactive | inactive | inactive
11 | NNC(=O)C1=NOC(c2ccc(N3CCN(Cc4ccccc4)CC3)cc2)C1 (stereo not drawn) | 50 (≈ 132 µM) | inactive | inactive | inactive
12 | NC(=O)C1=NOC(c2ccc(N3CCN(Cc4ccccc4)CC3)cc2)C1 (stereo not drawn) | 200 (≈ 549 µM) | inactive | inactive | inactive
13 | COC(=O)C1=NOC(c2ccc(N3CCN(Cc4ccccc4)CC3)cc2)C1 (stereo not drawn) | 1.56 (≈ 4.11 µM) | inactive | inactive | inactive
14 | CCOC(=O)C1=NOC(c2ccc(-c3ccc(OC)c(F)c3)cc2)C1 (stereo not drawn) | 3.12 (≈ 9.1 µM) | inactive | inactive | inactive
15 | CCOC(=O)C1=NOC(c2ccc(-c3ccco3)cc2)C1 (stereo not drawn) | 3.25 (≈ 11.4 µM) | inactive | inactive | inactive
16 | NCC1=NOC(c2ccc(N3CCN(Cc4ccccc4)CC3)cc2)C1 (stereo not drawn) | 200 (≈ 571 µM) | inactive | inactive | inactive
17 | CCOC(=O)C1=NOC(c2ccc(-c3ccc(C=O)cc3)cc2)C1 (stereo not drawn) | 6.25 (≈ 19.3 µM) | inactive | inactive | inactive
18 | O=C([O-])C1=NOC(c2ccc(N3CCN(Cc4ccccc4)CC3)cc2)C1.[Li+] (stereo not drawn) | 100 |  |  | 
19 | CCOC(=O)C1=NOC(c2ccc(N3CCN(Cc4ccccc4)CC3)cc2)C1 (stereo not drawn) | 1.56 (≈ 3.96 µM) | inactive | inactive | inactive
20 | CCOC(=O)C1=NOC(c2ccc(N3CCN(C(=O)NCCc4ccccc4)CC3)cc2)C1 (stereo not drawn) | 0.8 (≈ 1.78 µM) | inactive | inactive | inactive
21 | O=C(O)C1=NOC(c2ccc(N3CCN(Cc4ccccc4)CC3)cc2)C1 (stereo not drawn) [listing 1 of 2 here] |  | inactive | inactive | inactive
22 | CCCCCCNC(=O)N1CCN(c2ccc(C3CC(C(=O)OCC)=NO3)cc2)CC1 (stereo not drawn) | 0.4 (≈ 0.929 µM) | inactive | inactive | inactive
23 | Cc1nnc(C2=NOC(c3ccc(N4CCN(Cc5ccccc5)CC4)cc3)C2)o1 (stereo not drawn) | 200 (≈ 496 µM) | inactive | inactive | inactive

Row | SMILES | MIC [1] [µg/mL] | Activity (Staphylococcus aureus) | Activity (Streptococcus pneumoniae) | Activity (Escherichia coli)
24 | CCOC(=O)C1=NOC(c2ccc(N3CCN(CC4CC4)CC3)cc2)C1 (stereo not drawn) | 12.5 (≈ 35 µM) | inactive | inactive | inactive
25 | CCOC(=O)C1=NOC(c2ccc(N3CCN(C(=O)OC)CC3)cc2)C1 (stereo not drawn) | 1.56 (≈ 4.32 µM) | inactive | inactive | inactive
26 | CCOC(=O)C1=NOC(c2ccc(-c3ccccc3)cc2)C1 (stereo not drawn) | 100 (≈ 339 µM) | inactive | inactive | inactive
27 | CCOC(=O)C1=NOC(c2ccc(N3CCCCC3)cc2)C1 (stereo not drawn) | 6.25 (≈ 20.7 µM) | inactive | inactive | inactive
28 | CC(=O)NCC1=NOC(c2ccc(N3CCOCC3)cc2)C1 (stereo not drawn) | > 200 | inactive | inactive | inactive
29 | OCC1=NOC(c2ccc(N3CCOCC3)cc2)C1 (stereo not drawn) | > 200 | inactive | inactive | inactive
30 | CCOC(=O)C1=NOC(c2ccc(N3CCN(C(=O)OC(C)(C)C)CC3)cc2)C1 (stereo not drawn) | 0.8 (≈ 1.98 µM) | inactive | inactive | inactive
31 | [N-]=[N+]=NCC1=NOC(c2ccc(N3CCOCC3)cc2)C1 (stereo not drawn) | 200 (≈ 696 µM) | inactive | inactive | inactive
32 | OCC1=NOC(c2ccc(N3CCN(Cc4ccccc4)CC3)cc2)C1 (stereo not drawn) | 200 (≈ 569 µM) | inactive | inactive | inactive
33 | CCOC(=O)C1=NOC(c2ccc(N3CCN(C(=O)Nc4ccccc4)CC3)cc2)C1 (stereo not drawn) | 6.25 (≈ 14.8 µM) | inactive | inactive | inactive
34 | NCC1=NOC(c2ccc(N3CCOCC3)cc2)C1 (stereo not drawn) | > 200 | inactive | inactive | inactive
35 | CCCNC(=O)C1=NOC(c2ccc(N3CCN(Cc4ccccc4)CC3)cc2)C1 (stereo not drawn) | 200 (≈ 492 µM) | inactive | inactive | inactive
36 | CCOC(=O)C1=NOC(c2ccc(N3CCN(C(=O)OCC(C)C)CC3)cc2)C1 (stereo not drawn) | 0.8 (≈ 1.98 µM) | inactive | inactive | inactive
37 | CCOC(=O)C1=NOC(c2ccc(N3CCNCC3)cc2)C1 (stereo not drawn) | 50 (≈ 165 µM) | inactive | inactive | inactive
38 | C=CCN1CCN(c2ccc(C3CC(C(=O)OCC)=NO3)cc2)CC1 (stereo not drawn) | 6.25 (≈ 18.2 µM) | inactive | inactive | inactive
39 | O=C(O)C1=NOC(c2ccc(N3CCN(C(=O)NCCc4ccccc4)CC3)cc2)C1 (stereo not drawn) | > 200 | inactive | inactive | inactive
40 | CCOC(=O)C1=NOC(c2ccc(N3CCOCC3)cc2)C1 (stereo not drawn) | > 200 | inactive | inactive | inactive
41 | CCOC(=O)C1=NOC(c2ccc(N3CCC(Oc4ccc(OC(F)(F)F)cc4)CC3)cc2)C1 (stereo not drawn) | 25 (≈ 52.3 µM) | inactive | inactive | inactive
42 | CC(=O)NCC1=NOC(c2ccc(N3CCN(Cc4ccccc4)CC3)cc2)C1 (stereo not drawn) | > 200 | inactive | inactive | inactive
43 | CCCCCCNC(=O)N1CCN(c2ccc(C3CC(C(=O)O)=NO3)cc2)CC1 (stereo not drawn) | > 200 | inactive | inactive | inactive
44 | O=C(O)C1=NOC(c2ccc(N3CCN(Cc4ccccc4)CC3)cc2)C1 (stereo not drawn) [listing 2 of 2 here] | > 200 |  |  | 
45 | CCOC(=O)C1=NOC(c2ccc(N3CCN(Cc4ccc([N+](=O)[O-])cc4)CC3)cc2)C1 (stereo not drawn) | 0.8 (≈ 1.82 µM) | inactive | inactive | inactive
